# Measured values from different studies.
# Compare with care: the assays were run in different laboratories.
# Cell line: A549
# Observed: cell growth or viability
Compound,technique,time,setting,IC50 [µM]
Cc1nc(Nc2ccc3c(c2)C(C)(C)C(=O)N3)c2ccccc2n1,MTT,,,3.21
C=C(F)C(=O)N1CCN(c2nc(OC[C@@H]3CCCN3C)nc3c2CCN(c2cccc4cccc(Cl)c24)C3)C[C@@H]1CC#N,ATP luminescence,,3D culture,> 1
Cc1ccc2c(-c3cc4c(CN5CCN(Cc6ccccn6)CC5)cnc(C)c4o3)cc(=O)oc2c1,MTT,72 h,,43.1
COc1cccc2c1C(=O)c1c(O)c3c(c(O)c1C2=O)C[C@@](O)(C(=O)CO)C[C@@H]3O[C@H]1C[C@H](N)[C@H](O)[C@H](C)O1,MTT,72 h,,2.7
C[C@H]1Oc2cc(cnc2N)-c2c(nn(C)c2C#N)CN(C)C(=O)c2ccc(F)cc21,,,,> 8.41
Cc1nc(N(Cc2ccccc2)c2ccc3c(c2)/C(=C/c2ccccc2)C(=O)N3Cc2ccccc2)c2ccccc2n1 (mixture of isomers),MTT,,,0.64
Cc1ncc(CN2CCc3ccccc3C2)c2cc(C(=O)c3ccc4c(c3)OCCO4)oc12,MTT,72 h,,28.2
O=C(C=Cc1ccccc1)Nc1cc(-c2ccnc(N3CCOCC3)c2)ccn1,MTT,72 h,,0.444
O=C(O)c1ccc2c(c1)nc(Nc1cccc(Cl)c1)c1ccncc12,resazurin,48 h,,11.5
CNC(=O)c1cc(Oc2ccc(NC(=O)Nc3ccc(Cl)c(C(F)(F)F)c3)cc2)ccn1,MTT,72 h,,5.58
Cc1nc(Nc2ccc3c(c2)/C(=C/c2ccccc2C)C(=O)N3)c2ccccc2n1,MTT,,,18.2
C=CC(=O)Nc1cc(Nc2nccc(-c3cn(C)c4ccccc34)n2)c(OC)cc1N(C)CCN(C)C,MTT,72 h,,28.2
[NH2][Pt]([NH2])([Cl])[Cl],MTT,,,9.5
COc1cc2ncnc(N(C)c3ccc4c(c3)/C(=C/c3cccc(Cl)c3)C(=O)N4C)c2cc1OC,MTT,,,5.83
